Calls of active or inactive are those of the source. The calls are words filed in the database; no cut-off is given here.

The target of one experiment is Histamine H1 receptor (Homo sapiens, UniProt P35367). In words: Displacement of [3H]-Pyrilamine from human recombinant histamine H1 receptor expressed in stable HEK cells at 10 uM after 90 mins by microbeta scintillation counting method relative to control. It is filed as cell-based. A general note: Displacement assays read how much labelled ligand stays bound in the presence of the test substance.
Histamine H1 receptor, sequence (P35367 whole entry): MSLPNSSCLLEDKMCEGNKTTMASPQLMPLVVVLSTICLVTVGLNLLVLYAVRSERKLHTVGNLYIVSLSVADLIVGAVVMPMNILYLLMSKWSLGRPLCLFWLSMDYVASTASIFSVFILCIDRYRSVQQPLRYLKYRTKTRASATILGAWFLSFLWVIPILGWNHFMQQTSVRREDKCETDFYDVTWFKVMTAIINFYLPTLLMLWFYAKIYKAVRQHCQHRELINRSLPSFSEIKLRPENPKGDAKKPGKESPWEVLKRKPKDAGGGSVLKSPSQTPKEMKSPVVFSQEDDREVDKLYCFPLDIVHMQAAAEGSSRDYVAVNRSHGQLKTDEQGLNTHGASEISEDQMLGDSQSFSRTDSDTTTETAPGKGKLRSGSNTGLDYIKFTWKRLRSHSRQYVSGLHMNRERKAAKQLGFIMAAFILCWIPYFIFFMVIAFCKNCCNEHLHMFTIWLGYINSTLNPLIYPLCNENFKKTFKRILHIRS

The target in experiment [1] is Kappa-type opioid receptor (Homo sapiens, UniProt P41145). In words: Displacement of [3H]-U69593 from human recombinant KOR receptor expressed in stable HEK cells at 10 uM after 90 mins by microbeta scintillation counting method relative to control. It counts as cell-based.
Kappa-type opioid receptor, sequence (P41145 whole entry): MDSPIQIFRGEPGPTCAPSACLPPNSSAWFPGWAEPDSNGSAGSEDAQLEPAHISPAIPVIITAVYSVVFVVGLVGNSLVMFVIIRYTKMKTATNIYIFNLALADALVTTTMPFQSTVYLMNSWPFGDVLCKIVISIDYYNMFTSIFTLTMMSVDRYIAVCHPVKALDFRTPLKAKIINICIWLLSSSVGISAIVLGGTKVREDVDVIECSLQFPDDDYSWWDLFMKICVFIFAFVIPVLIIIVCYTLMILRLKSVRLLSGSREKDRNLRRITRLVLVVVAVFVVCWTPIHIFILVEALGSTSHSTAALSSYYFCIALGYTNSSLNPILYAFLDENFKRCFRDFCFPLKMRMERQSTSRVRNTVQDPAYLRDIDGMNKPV
For experiment [2], the species on record is Homo sapiens. Kind of experiment: Selectivity index, ratio of Ki for human recombinant adrenergic Beta2 receptor to Ki for human recombinant sigma1 receptor. The method in brief: (§1)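 Both Ki values in each ratio come from NIMH Psychoactive Drug Screening Program radioligand binding. […] Other targets were given full binding curves, measured in triplicate, and Ki was taken from a sigmoidal curve fit. Some values were repeated in duplicate or triplicate independent experiments.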

For experiment [3], the species on record is Homo sapiens. In words: Selectivity index, ratio of Ki for human recombinant adrenergic Beta1 receptor expressed in Flp-In CHO to Ki for human recombinant sigma1 receptor. The method in brief:
as §1

Experiment [4] has as its target T1, Muscarinic acetylcholine receptor M1 (Homo sapiens) (UniProt P11229).
T1 sequence (whole entry): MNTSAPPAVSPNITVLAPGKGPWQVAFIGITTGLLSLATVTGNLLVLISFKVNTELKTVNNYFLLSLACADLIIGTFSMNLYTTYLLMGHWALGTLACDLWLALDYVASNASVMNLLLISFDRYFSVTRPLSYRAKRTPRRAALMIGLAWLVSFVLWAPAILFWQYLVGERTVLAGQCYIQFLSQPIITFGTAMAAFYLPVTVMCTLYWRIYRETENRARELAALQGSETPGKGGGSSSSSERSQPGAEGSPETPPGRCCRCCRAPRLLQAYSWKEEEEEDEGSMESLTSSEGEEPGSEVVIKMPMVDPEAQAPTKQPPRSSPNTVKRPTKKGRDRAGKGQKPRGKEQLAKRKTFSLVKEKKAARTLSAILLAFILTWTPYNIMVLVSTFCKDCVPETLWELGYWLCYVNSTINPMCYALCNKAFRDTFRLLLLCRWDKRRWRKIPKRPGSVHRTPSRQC
Kind of experiment: Displacement of [3H]-QNB/[3H]-NMS from human recombinant Muscarinic acetylcholine M1 receptor expressed in stable CHO cells at 10 uM after 90 mins by microbeta scintillation counting method relative to control. It is filed as cell-based.

Experiment [5] relates to 661W. In words: Cytoprotective activity in mouse 661W cells assessed as reduction in tBHP-induced ROS level at 30 uM after 2 hrs by […] fluorescent microscopic analysis. It counts as functional, cell-based. The method, boiled down: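 661W cells seeded on coverslips for 18 h, then exposed 2 h to 55 μM tBHP with or without test agent or (+)-pentazocine. ROS are detected with CellROX green dye by epifluorescence, with DAPI marking nuclei. Fluorescence intensity is quantified as mean ± SD from three independent experiments, each run in duplicate.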

Experiment [6] has as its target 5-hydroxytryptamine receptor 6 (Homo sapiens, UniProt P50406). Kind of experiment: Displacement of [3H]-LSD from human recombinant 5-HT6 receptor expressed in stable HEK cells at 10 uM after 90 mins by microbeta scintillation counting method relative to control. It counts as cell-based. The method in brief:
(§2)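 Radioligand binding run by the NIMH Psychoactive Drug Screening Program. […] Otherwise Ki comes from sigmoidal curve fits of triplicate measurements in a single experiment, or is averaged over repeated experiments each run in triplicate.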

The species entered for experiment [7] is Homo sapiens. In words: Selectivity index, ratio of Ki for human recombinant adrenergic Beta3 receptor to Ki for human recombinant sigma1 receptor. The method in brief: as §1
In the next experiment the target is Mu-type opioid receptor (Homo sapiens, UniProt P35372). In words: Displacement of [3H]-DAMGO from human recombinant MOR receptor expressed in stable HEK cells at 10 uM after 90 mins by microbeta scintillation counting method relative to control. It is filed as cell-based. The method, boiled down:
as §2

Experiment [8] deals with Alpha-2B adrenergic receptor (Homo sapiens) (UniProt P18089). In words: Displacement of [3H]-Rauwolscine from human recombinant adrenergic Alpha2B receptor expressed in HEKT cells at 10 uM after 90 mins by microbeta scintillation counting method relative to control. It is filed as cell-based.
Alpha-2B adrenergic receptor (Homo sapiens), sequence (P18089 whole entry): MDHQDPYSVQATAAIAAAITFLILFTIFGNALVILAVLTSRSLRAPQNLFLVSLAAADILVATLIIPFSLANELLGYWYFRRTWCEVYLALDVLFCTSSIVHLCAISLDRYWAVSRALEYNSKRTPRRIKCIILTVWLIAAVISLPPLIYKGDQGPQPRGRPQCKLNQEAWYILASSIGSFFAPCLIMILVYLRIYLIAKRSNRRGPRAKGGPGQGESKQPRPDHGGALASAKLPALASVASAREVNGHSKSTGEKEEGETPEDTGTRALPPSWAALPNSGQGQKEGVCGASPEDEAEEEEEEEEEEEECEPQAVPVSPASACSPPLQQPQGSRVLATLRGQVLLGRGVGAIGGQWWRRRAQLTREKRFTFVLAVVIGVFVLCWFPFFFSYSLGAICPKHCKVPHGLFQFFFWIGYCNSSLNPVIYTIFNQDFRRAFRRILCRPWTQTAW
For experiment [9], the species on record is Homo sapiens. In words: Selectivity index, ratio of Ki for human recombinant 5-HT7A receptor to Ki for human recombinant sigma1 receptor.
Experiment [10] is filed under the species Homo sapiens. In words: Selectivity index, ratio of Ki for human recombinant DOR receptor to Ki for human recombinant sigma1 receptor. The method in brief:
as §1

The subject of experiment [11] is 661W. Kind of experiment: Cytoprotective activity in mouse 661W cells assessed as inhibition of t-BHP induced oxidative stress by measuring cell viability at 200 uM after 24 hrs by MTT assay (reference value: >50%). It is filed as functional, cell-based. (In general: Tetrazolium assays rely on reduction of a dye to a coloured formazan, in cell work by metabolically active cells.)

For experiment [12], the target named is T2, 5-hydroxytryptamine receptor 1A (Homo sapiens, UniProt P08908).
T2 sequence (P08908 whole entry): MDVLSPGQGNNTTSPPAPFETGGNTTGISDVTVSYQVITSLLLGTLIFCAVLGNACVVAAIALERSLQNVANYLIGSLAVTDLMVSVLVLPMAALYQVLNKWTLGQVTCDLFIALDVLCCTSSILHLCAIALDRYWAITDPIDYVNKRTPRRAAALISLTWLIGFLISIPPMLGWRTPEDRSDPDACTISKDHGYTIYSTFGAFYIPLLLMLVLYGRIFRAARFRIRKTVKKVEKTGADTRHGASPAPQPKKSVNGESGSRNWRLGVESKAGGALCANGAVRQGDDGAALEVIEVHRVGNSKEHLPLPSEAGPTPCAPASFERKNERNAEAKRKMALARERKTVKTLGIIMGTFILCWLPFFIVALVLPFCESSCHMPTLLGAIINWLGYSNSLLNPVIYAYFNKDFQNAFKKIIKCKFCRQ
In words: Displacement of [3H]-Way100635 from human recombinant 5-HT1A expressed in stable CHO cells after 90 mins by microbeta scintillation counting method. It is filed as cell-based. The method in brief:
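Run by NIMH Psychoactive Drug Screening Program. Otherwise, competition binding curves are generated and pKi is taken from a sigmoidal curve fit. Data are either triplicate measurements within one experiment, with the error from the fit, or the mean of repeated experiments, each run in triplicate.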

Experiment [13] has as its target Sodium-dependent dopamine transporter (Homo sapiens, UniProt Q01959). In words: Displacement of [3H]-Win35428 from human recombinant DAT receptor expressed in stable HEK cells at 10 uM after 90 mins by microbeta scintillation counting method relative to control. It counts as cell-based.
For experiment [14], the target named is 5-hydroxytryptamine receptor 5A (Homo sapiens, UniProt P47898). In words: Displacement of [3H]-LSD from human recombinant 5-HT5A receptor expressed in Flp-In CHO cells after 90 mins by microbeta scintillation counting method. It counts as cell-based. The method, boiled down: as §2
5-hydroxytryptamine receptor 5A, sequence (P47898 whole entry): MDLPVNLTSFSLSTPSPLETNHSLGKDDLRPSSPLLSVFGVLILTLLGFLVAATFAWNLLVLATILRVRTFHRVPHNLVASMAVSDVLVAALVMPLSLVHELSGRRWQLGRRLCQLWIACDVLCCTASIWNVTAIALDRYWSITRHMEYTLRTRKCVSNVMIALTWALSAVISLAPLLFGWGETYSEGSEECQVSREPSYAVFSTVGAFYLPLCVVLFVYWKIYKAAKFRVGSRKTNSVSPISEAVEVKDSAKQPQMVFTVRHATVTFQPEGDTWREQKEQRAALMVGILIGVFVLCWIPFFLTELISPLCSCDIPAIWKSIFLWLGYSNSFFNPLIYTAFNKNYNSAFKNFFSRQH
Experiment [15] has as its target 5-hydroxytryptamine receptor 7 (Homo sapiens, UniProt P34969). In words: Displacement of [3H]-LSD from human recombinant 5-HT7 receptor expressed in stable HEK cells at 10 uM after 90 mins by microbeta scintillation counting method relative to control. It is filed as cell-based. The method, boiled down:
as §2

Experiment [16] addresses Beta-1 adrenergic receptor (Homo sapiens, UniProt P08588). Kind of experiment: Displacement of [125I]-pindolol from human recombinant adrenergic Beta1 receptor expressed in Flp-In CHO cells at 10 uM after 90 mins by microbeta scintillation counting method relative to control. It counts as cell-based. The method, boiled down:
as §2

The target of experiment [17] is 5-hydroxytryptamine receptor 2A (Homo sapiens, UniProt P28223). Kind of experiment: Displacement of [3H]-Ketanserin from human recombinant 5-HT2A receptor transiently expressed in HEKT cells at 10 uM after 90 mins by microbeta scintillation counting method relative to control. It is filed as cell-based. The method in brief:
as §2

5-hydroxytryptamine receptor 6, sequence (P50406 whole entry): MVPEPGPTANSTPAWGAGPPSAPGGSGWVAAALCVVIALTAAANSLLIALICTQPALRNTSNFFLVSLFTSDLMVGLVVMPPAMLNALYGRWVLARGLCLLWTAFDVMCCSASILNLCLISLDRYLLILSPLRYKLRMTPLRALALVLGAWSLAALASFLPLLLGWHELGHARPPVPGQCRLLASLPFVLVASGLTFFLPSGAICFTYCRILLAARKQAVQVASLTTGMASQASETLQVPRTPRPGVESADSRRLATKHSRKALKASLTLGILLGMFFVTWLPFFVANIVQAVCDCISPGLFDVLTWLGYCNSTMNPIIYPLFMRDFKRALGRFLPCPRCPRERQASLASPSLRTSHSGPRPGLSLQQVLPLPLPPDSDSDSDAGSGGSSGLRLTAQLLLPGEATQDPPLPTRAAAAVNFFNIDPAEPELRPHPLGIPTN
5-hydroxytryptamine receptor 7, sequence (P34969 whole entry): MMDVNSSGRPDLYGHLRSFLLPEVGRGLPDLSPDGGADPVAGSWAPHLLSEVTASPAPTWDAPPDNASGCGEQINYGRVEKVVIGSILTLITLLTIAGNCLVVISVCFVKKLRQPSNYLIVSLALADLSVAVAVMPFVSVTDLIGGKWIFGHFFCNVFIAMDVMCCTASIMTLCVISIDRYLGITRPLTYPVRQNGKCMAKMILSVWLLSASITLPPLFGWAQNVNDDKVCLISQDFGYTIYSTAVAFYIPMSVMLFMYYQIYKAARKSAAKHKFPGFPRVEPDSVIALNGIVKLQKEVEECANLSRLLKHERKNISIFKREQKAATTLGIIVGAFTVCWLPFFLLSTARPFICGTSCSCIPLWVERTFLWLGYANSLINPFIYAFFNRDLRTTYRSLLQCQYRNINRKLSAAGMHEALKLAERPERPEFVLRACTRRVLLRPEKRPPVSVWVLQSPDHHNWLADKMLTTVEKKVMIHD
Sodium-dependent dopamine transporter, sequence (Q01959 whole entry): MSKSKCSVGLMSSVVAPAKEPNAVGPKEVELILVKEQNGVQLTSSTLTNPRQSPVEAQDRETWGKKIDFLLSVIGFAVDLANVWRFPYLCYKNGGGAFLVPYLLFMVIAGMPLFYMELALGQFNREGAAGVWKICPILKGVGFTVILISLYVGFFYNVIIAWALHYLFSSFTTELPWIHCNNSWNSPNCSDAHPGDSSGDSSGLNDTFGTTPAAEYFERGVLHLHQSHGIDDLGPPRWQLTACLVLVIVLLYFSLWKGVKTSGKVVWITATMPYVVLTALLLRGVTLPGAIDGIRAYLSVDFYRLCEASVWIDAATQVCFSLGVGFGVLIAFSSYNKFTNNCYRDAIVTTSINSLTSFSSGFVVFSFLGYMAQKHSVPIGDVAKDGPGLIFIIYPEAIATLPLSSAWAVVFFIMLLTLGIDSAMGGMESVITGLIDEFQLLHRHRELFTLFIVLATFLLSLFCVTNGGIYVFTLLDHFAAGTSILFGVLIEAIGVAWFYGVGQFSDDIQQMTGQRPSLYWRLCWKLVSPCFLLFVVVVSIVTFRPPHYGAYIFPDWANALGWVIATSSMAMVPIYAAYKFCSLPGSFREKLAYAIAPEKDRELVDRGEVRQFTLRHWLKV
Beta-1 adrenergic receptor, sequence (P08588 whole entry, looked up): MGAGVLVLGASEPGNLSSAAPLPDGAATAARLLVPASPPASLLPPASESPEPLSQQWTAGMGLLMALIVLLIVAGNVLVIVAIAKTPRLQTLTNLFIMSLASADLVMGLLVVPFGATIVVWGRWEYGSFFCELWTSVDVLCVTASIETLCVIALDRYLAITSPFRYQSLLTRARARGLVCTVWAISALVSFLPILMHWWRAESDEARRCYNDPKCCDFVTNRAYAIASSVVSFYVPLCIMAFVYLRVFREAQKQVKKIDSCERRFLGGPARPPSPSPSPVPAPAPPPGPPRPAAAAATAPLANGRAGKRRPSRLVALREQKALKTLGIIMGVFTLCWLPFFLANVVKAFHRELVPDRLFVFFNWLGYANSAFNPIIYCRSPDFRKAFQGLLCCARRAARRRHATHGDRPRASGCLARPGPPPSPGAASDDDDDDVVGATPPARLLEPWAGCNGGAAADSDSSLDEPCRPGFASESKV
Mu-type opioid receptor, sequence (P35372 whole entry): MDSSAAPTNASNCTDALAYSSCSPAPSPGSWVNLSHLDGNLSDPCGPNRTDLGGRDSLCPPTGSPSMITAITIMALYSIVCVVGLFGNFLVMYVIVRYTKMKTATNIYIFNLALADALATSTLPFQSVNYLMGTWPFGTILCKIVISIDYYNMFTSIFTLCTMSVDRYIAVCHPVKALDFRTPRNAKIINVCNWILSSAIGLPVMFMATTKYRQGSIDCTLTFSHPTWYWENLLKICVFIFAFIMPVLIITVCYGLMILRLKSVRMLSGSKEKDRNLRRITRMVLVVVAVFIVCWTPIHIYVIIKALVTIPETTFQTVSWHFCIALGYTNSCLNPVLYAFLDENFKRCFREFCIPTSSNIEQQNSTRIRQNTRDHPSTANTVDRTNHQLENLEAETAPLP
5-hydroxytryptamine receptor 2A, sequence (P28223 whole entry): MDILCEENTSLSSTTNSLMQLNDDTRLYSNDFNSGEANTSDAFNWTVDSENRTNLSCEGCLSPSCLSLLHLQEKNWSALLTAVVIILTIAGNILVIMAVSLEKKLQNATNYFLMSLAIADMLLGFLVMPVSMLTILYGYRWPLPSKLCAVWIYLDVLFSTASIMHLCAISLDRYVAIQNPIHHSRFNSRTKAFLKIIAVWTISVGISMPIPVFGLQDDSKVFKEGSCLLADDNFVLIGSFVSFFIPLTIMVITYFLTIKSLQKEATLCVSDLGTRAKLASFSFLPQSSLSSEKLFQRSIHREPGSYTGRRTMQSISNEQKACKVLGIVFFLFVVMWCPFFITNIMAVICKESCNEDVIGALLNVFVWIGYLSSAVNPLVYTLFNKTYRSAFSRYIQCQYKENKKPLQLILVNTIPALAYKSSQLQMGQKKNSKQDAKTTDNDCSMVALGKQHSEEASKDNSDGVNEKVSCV

On to `COc1cc(OC)c2c(c1)OC[C@@]1(C)NCC[C@@H]21` (racemic), for which the inhibition (on Histamine H1 receptor; in experiment [1]; in experiment [4]; in [6]; on Mu-type opioid receptor; in experiment [8]) was below 50% throughout. Further, the inhibition – broadly, the change of the read-out against control, counted positive when it falls – in experiment [13] was below 50%. For the same compound, the Ratio Ki in the experiment filed under Homo sapiens [2], in the experiment filed under Homo sapiens [3], in the experiment listed under Homo sapiens [7], in the experiment filed under Homo sapiens [9] and in the experiment filed under Homo sapiens [10] was above 20 throughout. Further, the inhibition entry with 661W [5] is “Active”. Moreover, the outcome in the experiment on 661W [11] was inactive. In experiment [12] (read-out: pKi (converted)), the Ki was 1000 nM.

Turning to `C[C@@]12CN(c3ccccc3)c3ccccc3[C@@H]1CCN2` (racemic), the Ki in experiment [12] (cho, read-out: Ki) was above 10000 nM; in [12] (read-out: pKi (converted)) it was above 10000 nM.

Take `CC[C@H]1c2cc(OC)ccc2CC[C@@]1(C)N` (racemic): the inhibition in [4], in experiment [6], in experiment [15], in [16] and in experiment [17] was below 50% in each case. Also, the Ki was 2000 nM in [14] and 631 nM in experiment [12] (read-out: pKi (converted)).

For the compound `CC[C@H]1c2cc(C)ccc2OC[C@@]1(C)N` (racemic), the inhibition (on Histamine H1 receptor; in experiment [1]; in experiment [4]; in [6]; in [15]; in experiment [16]) was below 50% each time. The inhibition (in experiment [17]; at Mu-type opioid receptor; in experiment [8]; in [13]) was below 50% each time. Also, the results for the Ki in experiment [14] and in experiment [12] (read-out: pKi (converted)) were above 10000 nM and 2000 nM, respectively.

Consider `CC[C@H]1c2ccccc2N(c2ccccc2)C[C@@]1(C)N` (racemic), for which the results for the Ki in [14] and in experiment [12] (read-out: Ki) were above 10000 nM and 74 nM, respectively.

The record behind these values is ChEMBL document CHEMBL4304834, “3-Amino-chromanes and Tetrahydroquinolines as Selective 5-HT2B, 5-HT7, or σ1 Receptor Ligands” (ACS Med Chem Lett, 2019).
